Calls of active or inactive are those of the source. The rule behind the calls is not given here.
What was measured:
[1] = Permeability across MDCK2-MDR1 cells expressing MDR1 at 3 uM in absence of 2 uM P-gp inhibitor Elacridal by mass spectroscopy; type: ADME, cell-based, Canis lupus familiaris; conditions: dog, mdck-ii
In short: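 MDR1-MDCKII cells seeded on Transwell inserts and assayed 3 days later at 37°C in HBSS with glucose and HEPES. Monolayers preincubated about 30 min with or without 2 μM elacridar, then given compound at 3 μM final (apical). After 60 min shaking, both chambers were sampled for MS. Integrity checked by Lucifer Yellow and TEER. Triplicate. Papp(A-B) and AQ calculated.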

Mus musculus [2] = assay: (§1) Cmax in mouse at 50 mg/kg, po administered as single dose measured over 6 hrs by MS/MS method; type: ADME, organism-based; parameters: dose 50 mg/kg, route oral; conditions: in vivo, 6 h
In short: (§2)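 Mice, three per group, given one oral dose of 50 mg/kg in 5% DMSO, 3% EtOH, 7% Tween 80 in saline. Tail-snip blood taken at 0.5, 1, 2, 3, 4 and 6 h. Plasma extracted with acetonitrile and quantified by LC-MS/MS.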

Mus musculus [3] = assay: Time duration for plasma concentration staying above IC50 in Trypanosoma brucei rhodesiense STIB900 infected Swiss Webster mouse at 50 mg/kg, po dosed 24 hrs post infection every 12 hrs for 4 days
[4] = Tmax in mouse at 50 mg/kg, po administered as single dose measured over 6 hrs by MS/MS method; type: ADME, organism-based; parameters: dose 50 mg/kg, route oral; conditions: in vivo; in short: as §2
[5] = target: ATP-dependent translocase ABCB1 (Homo sapiens, UniProt P08183); assay: Binding affinity to MDR1 expressed in MDCK2 cells assessed as absorptive quotient at 3 uM in absence of 2 uM by mass spectroscopy; type: ADME, cell-based; conditions: dog, mdck-ii
In short: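 Monolayers preincubated about 30 min with or without 2 μM elacridar, then given compound at 3 μM final (apical). After 60 min shaking, both chambers were sampled for MS. Integrity checked by Lucifer Yellow and TEER. Triplicate. Papp(A-B) and AQ calculated.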

[6] = tested on: Trypanosoma brucei rhodesiense; assay: Antiparasitic activity against Trypanosoma brucei rhodesiense STIB900 infected in Swiss Webster mouse assessed as reduction in parasitemia at 50 mg/kg, po dosed 24 hrs post infection every 12 hrs for 4 days measured 48 hrs post infection by microscopy; type: functional; parameters: scale not given: the % may be the effect or the level left
In short: (§3)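 Female Swiss Webster (CFW) mice, 6-8 weeks old, five per group. Each infected IP at time 0 with 1×10^4 bloodstream-form STIB900 in 0.2 ml. Compound in 5% DMSO, 3% EtOH, 7% Tween 80 in saline, given by oral gavage (0.2 mL). Vehicle-only group dosed alongside. Parasitemia read daily by wet-mount microscopy of tail blood. Unpaired t-tests per day.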

[7] = tested on: Trypanosoma brucei rhodesiense; assay: Antiparasitic activity against Trypanosoma brucei rhodesiense STIB900 blood stream forms incubated for 48 hrs by alamar blue assay; type: functional, organism-based; conditions: STIB900, 48 h
HepG2 = assay: Cytotoxicity against human HepG2 cells incubated for 48 hrs by alamar blue assay; type: cell-based; conditions: HepG2, 48 h
In short: (§4)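 […] cells in RPMI or HepG2 cells in DMEM/F-12, each with 10% serum, seeded at 5×10^3 per well. Exposed to serial compound dilutions for 48 h.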

Mus musculus [8] = assay: (§5) Half life in mouse at 50 mg/kg, po administered as single dose measured over 6 hrs by MS/MS method; type: ADME, organism-based; parameters: dose 50 mg/kg, route oral; conditions: in vivo, 6 h; in short: as §2
Mus musculus [9] = assay: (§6) AUC in mouse at 50 mg/kg, po administered as single dose measured over 6 hrs by MS/MS method; type: ADME, organism-based, Plasma; parameters: time < 6 hr, dose 50 mg/kg, route oral; conditions: in vivo, 6 h; in short: as §2
[10] = Selectivity ratio of IC50 for human MetRS to IC50 for Trypanosoma brucei MetRS
In short: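 Ratio of the human mitochondrial MetRS IC50 to the T. brucei MetRS IC50, each from a [3H]methionine aminoacylation assay.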

[11] = tested on: Trypanosoma brucei rhodesiense; assay: Antiparasitic activity against Trypanosoma brucei rhodesiense STIB900 infected in Swiss Webster mouse assessed as reduction in parasitemia at 50 mg/kg, po dosed 24 hrs post infection every 12 hrs for 4 days measured 96 hrs post infection by microscopy; type: functional; parameters: scale not given: the % may be the effect or the level left; in short: as §3
[12] = tested on: Trypanosoma brucei rhodesiense; assay: Antiparasitic activity against Trypanosoma brucei rhodesiense STIB900 infected in Swiss Webster mouse assessed as reduction in parasitemia at 50 mg/kg, po dosed 24 hrs post infection every 12 hrs for 4 days measured 72 hrs post infection by microscopy; type: functional; parameters: scale not given: the % may be the effect or the level left; in short: as §3
[13] = tested on: Trypanosoma brucei rhodesiense; assay: Antiparasitic activity against Trypanosoma brucei rhodesiense STIB900 infected in Swiss Webster mouse assessed as reduction in parasitemia at 50 mg/kg, po dosed 24 hrs post infection every 12 hrs for 4 days measured 120 hrs post infection by microscopy; type: functional, organism-based; parameters: dose 50 mg/kg
[14] = tested on: Trypanosoma brucei brucei; assay: Growth inhibition of Trypanosoma brucei brucei 427 blood stream forms after 48 hrs by alamar blue assay; type: functional, organism-based; conditions: Trypanosoma brucei, 427, 48 h
In short: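 Strain 427 bloodstream forms cultured in HMI-9 with 10% FBS at 37°C, 5% CO2. Triplicate wells seeded at 5×10^4 trypomastigotes with serial compound dilutions from 20 mM DMSO stocks. AlamarBlue read-out at 48 h, with pentamidine as the positive control.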

Trypanosoma brucei [15] = assay: Inhibition of protein synthesis in Trypanosoma brucei assessed as reduction in [3H]L-histidine incorporation into proteins incubated for 4 hrs by scintillation counting; type: functional, organism-based
[16] = Selectivity index, ratio of EC50 for human CRL8155 cells to EC50 for Trypanosoma brucei brucei 427; type: toxicity; conditions: read-out: Ratio EC50
Mus musculus [17] = assay: Toxicity in Trypanosoma brucei rhodesiense STIB900 infected Swiss Webster mouse at 50 mg/kg, po dosed 24 hrs post infection every 12 hrs for 4 days; type: organism-based; parameters: dose 50 mg/kg, route oral; conditions: in vivo
Trypanosoma brucei [18] = assay: Binding affinity to Trypanosoma brucei MetRS at 100 uM by thermal shift assay
In short: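 Thermal shift (ΔTm) read-out with T. brucei MetRS at 0.4 mg/ml and 5% DMSO; otherwise per an earlier protocol. The test agent was at the single concentration in the curator's line. Repeated three times independently.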

[19] = Selectivity index, ratio of EC50 for human HepG2 cells to EC50 for Trypanosoma brucei brucei 427; type: toxicity, cell-based; conditions: read-out: Ratio EC50
[20] = Inhibition of Trypanosoma brucei MetRS aminoacylation activity assessed as reduction in [3H]methionine incorporation into Escherichia coli tRNA pre-incubated for 15 mins before tRNA addition and measured after 120 mins by scintillation counting
In short: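 Recombinant enzyme at 10 nM, preincubated 15 min with 12-point two-fold inhibitor dilutions in 25 mM HEPES pH 7.9, 10 mM MgCl2, 50 mM KCl, spermine, BSA, DTT, 1% DMSO and pyrophosphatase. Reaction started with 400 μg/mL E. coli tRNA, 0.1 mM ATP and 250 nM [3H]methionine, run 120 min at room temperature. TCA-precipitated and filtered for scintillation counting. Quadruplicate, with IC50 by sigmoidal fit.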

[21] = as §1; type: ADME, organism-based; parameters: dose 50 mg/kg, route oral; conditions: in vivo; in short: as §2
[22] = as §5; type: ADME, organism-based; parameters: dose 50 mg/kg, route oral; conditions: in vivo; in short: as §2
[23] = as §6; type: ADME, organism-based, Plasma; parameters: time < 6 hr, dose 50 mg/kg, route oral; conditions: plasma; in short: as §2
[24] = Plasma concentration in Swiss Webster mouse at 5 mg/kg, ip after 60 mins by MS/MS method; type: ADME, organism-based; parameters: dose 5 mg/kg, route intraperitoneal
In short: (§7)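 Female Swiss Webster mice, 6-8 weeks old, three per compound, given 5 mg/kg IP in 5% DMSO/3% EtOH/7% Tween 80 saline. Killed at 1 h. Plasma and homogenised brain extracted with acetonitrile containing an extraction standard, with spiked blank brains used for standardisation. Quantified by LC-MS/MS.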

[25] = Drug level in Swiss Webster mouse brain at 5 mg/kg, ip after 60 mins by MS/MS method; type: ADME, organism-based; parameters: dose 5 mg/kg, route intraperitoneal; conditions: read-out: Drug uptake; in short: as §7
[26] = Cytotoxicity against human CRL8155 cells incubated for 48 hrs by alamar blue assay; type: cell-based; conditions: CRL8155, 48 h; in short: as §4

ATP-dependent translocase ABCB1, sequence (P08183 whole entry): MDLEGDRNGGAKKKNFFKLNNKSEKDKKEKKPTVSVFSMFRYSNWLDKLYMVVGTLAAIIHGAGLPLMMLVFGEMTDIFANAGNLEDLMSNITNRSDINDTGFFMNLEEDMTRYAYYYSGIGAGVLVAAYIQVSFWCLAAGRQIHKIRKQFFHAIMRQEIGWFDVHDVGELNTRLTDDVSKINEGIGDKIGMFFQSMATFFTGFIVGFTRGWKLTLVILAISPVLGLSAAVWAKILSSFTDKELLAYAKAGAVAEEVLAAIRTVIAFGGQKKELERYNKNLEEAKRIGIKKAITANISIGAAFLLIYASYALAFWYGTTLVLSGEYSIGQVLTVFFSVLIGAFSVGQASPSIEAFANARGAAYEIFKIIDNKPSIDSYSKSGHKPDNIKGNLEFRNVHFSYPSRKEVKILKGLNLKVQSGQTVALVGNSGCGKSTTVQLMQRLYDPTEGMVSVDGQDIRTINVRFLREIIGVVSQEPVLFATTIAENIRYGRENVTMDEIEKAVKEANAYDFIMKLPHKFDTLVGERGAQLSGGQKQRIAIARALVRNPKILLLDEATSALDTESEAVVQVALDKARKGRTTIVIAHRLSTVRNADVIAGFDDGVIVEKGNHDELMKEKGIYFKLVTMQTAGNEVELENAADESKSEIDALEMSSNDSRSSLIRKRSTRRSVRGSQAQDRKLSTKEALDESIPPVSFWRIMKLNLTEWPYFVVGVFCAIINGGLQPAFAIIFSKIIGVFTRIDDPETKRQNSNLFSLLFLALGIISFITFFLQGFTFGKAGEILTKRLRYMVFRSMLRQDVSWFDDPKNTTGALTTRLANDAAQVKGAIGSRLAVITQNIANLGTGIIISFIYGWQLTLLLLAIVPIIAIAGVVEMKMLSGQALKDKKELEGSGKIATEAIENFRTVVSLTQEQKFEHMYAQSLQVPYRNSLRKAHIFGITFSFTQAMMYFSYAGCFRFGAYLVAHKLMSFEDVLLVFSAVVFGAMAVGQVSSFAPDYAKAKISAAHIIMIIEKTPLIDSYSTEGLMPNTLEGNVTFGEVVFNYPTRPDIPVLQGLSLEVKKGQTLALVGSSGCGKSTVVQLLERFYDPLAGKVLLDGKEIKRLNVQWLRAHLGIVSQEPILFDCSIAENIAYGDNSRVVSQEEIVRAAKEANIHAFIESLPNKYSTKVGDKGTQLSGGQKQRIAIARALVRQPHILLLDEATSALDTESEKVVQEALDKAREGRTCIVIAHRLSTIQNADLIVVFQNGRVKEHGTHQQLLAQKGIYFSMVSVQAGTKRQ

SMILES: O=C(NCCCNCc1cc(Cl)cc(Cl)c1)Nc1ccsc1
- Papp [1]: 17.2 ×10⁻⁶ cm/s
- Cmax (Mus musculus [2]): 3700 nM
- Time (Mus musculus [3]): <6 h
- Tmax [4]: 30 min
- AQ [5]: 0.42
- Activity [6]: 94%
- EC50 [7]: 420 nM
- EC50 (HepG2): 13000 nM
- t1/2 (Mus musculus [8]): 63 min
- AUC (Mus musculus [9]): 464 µM·min
- Ratio IC50 [10]: 155
- Activity [11]: 63%
- Activity [12]: 80%
- Activity [13]: inactive
- EC50 [14]: 220 nM
- inhibition (Trypanosoma brucei [15]): Dose-dependent effect
- selectivity ratio [16]: 55
- Activity (Mus musculus [17]): Non-toxic
- ΔTm (Trypanosoma brucei [18]): 8.3 °C
- selectivity ratio [19]: 59
- IC50 [20]: 28 nM

SMILES: O=C(NCCCNCc1cc(Cl)cc(Cl)c1)Nc1ccccc1
- Papp [1]: 35.6 ×10⁻⁶ cm/s
- Cmax [21]: 1350 nM
- Tmax [4]: 30 min
- AQ [5]: 0.21
- EC50 (HepG2): 20000 nM
- half-life [22]: 65 min
- AUC at 6 h [23]: 2.53 µM·h
- EC50 [14]: 415 nM
- concentration at 1 h [24]: 120 nM
- concentration at 1 h [25]: 1800 nM
- ΔTm (Trypanosoma brucei [18]): 7.8 °C
- IC50 [20]: 57 nM

SMILES: O=C(NCCCNCc1cc(Cl)cc(Cl)c1)Nc1ccc(F)cc1
- ΔTm (Trypanosoma brucei [18]): 6.3 °C

SMILES: CCOc1cccc(CNCCCNC(=O)Nc2ccccc2)c1
- ΔTm (Trypanosoma brucei [18]): 2.7 °C

SMILES: O=C(NCCCNCc1cc(Cl)cc(Cl)c1)Nc1ccccn1
- ΔTm (Trypanosoma brucei [18]): 4.5 °C

SMILES: O=C(NCCCNCc1cc(Cl)cc(Cl)c1)Nc1ccccc1O
- EC50 (HepG2): > 20000 nM
- Ratio IC50 [10]: 95
- EC50 [14]: 210 nM
- ΔTm (Trypanosoma brucei [18]): 8.4 °C
- IC50 [20]: 39 nM

SMILES: C[C@@H]1C[C@@H]([C@H](O)CC2CC(=O)NC(=O)C2)C(=O)[C@@H](C)C1
- inhibition (Trypanosoma brucei [15]): Dose-dependent effect

SMILES: O=C(NCCCNCc1cc(Cl)cc(Cl)c1)Nc1cccc(Cl)c1
- ΔTm (Trypanosoma brucei [18]): 5.2 °C

SMILES: COc1cc(Cl)cc(CNCCCNC(=O)Nc2ccccc2)c1
- Papp [1]: 7.3 ×10⁻⁶ cm/s
- EC50 [26]: 20000 nM
- AQ [5]: 0.49
- Ratio IC50 [10]: 186
- EC50 [14]: 330 nM
- ΔTm (Trypanosoma brucei [18]): 7.7 °C
- IC50 [20]: 45 nM

SMILES: NCCCC(N)(C(=O)O)C(F)F (centres undefined)
- inhibition (Trypanosoma brucei [15]): inactive

SMILES: O=C(NCCCNCc1ccc(Cl)cc1)Nc1ccccc1
- ΔTm (Trypanosoma brucei [18]): 2.5 °C

SMILES: O=C(NCCCNCc1cc(Cl)cc(Cl)c1)Nc1cccc(O)c1
- Papp [1]: 2.9 ×10⁻⁶ cm/s
- EC50 [26]: 12000 nM
- AQ [5]: 0.62
- Ratio IC50 [10]: 187
- EC50 [14]: 170 nM
- ΔTm (Trypanosoma brucei [18]): 7.7 °C
- IC50 [20]: 29 nM

SMILES: COc1ccccc1CNCCCNC(=O)Nc1ccccc1
- ΔTm (Trypanosoma brucei [18]): 1.1 °C

SMILES: O=C(NCCCNCc1cc(Cl)cc(Cl)c1)Nc1ccccc1F
- ΔTm (Trypanosoma brucei [18]): 7.3 °C

SMILES: O=C(NCCCNCc1cc(Cl)cc(Cl)c1)Nc1cccnc1
- ΔTm (Trypanosoma brucei [18]): 7.1 °C

SMILES: O=C(NCCCNCc1cc(Cl)cc(Cl)c1Cl)Nc1ccccc1
- ΔTm (Trypanosoma brucei [18]): 6.4 °C

SMILES: Nc1cccc(NC(=O)NCCCNCc2cc(Cl)cc(Cl)c2)c1
- ΔTm (Trypanosoma brucei [18]): 4.3 °C
